Assay outcomes as filed in PubChem BioAssay.
ABHD5-PLIN5 inh = inhibitors of human ABHD5-perilipin-5 interaction; Split G. princeps luciferase complementation, luminescence, 4 h; inhibition, % at 4 µM; actives 0.78% (n = 360,000); AID 602281;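 active = inhibition above the mean inhibition across every tested compound plus 3 SD, cut at about 22% in these data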;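 also: 0% = DMSO only wells and the 100% control is not disclosed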
Rad51 HR inh = Rad51 (human) homologous recombination inhibition; hRad51 DNA strand exchange, fluorescence dequenching; actives 0.085% (n = 200,000); Q06609; AID 1385; inhibition, % at 10 µM;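 active = inhibition above 40% at the single screening dose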;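 also: 0% = DMSO control wells and 100% = blanks with heterologous ssDNA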
Target sequence (Q06609 whole entry, looked up): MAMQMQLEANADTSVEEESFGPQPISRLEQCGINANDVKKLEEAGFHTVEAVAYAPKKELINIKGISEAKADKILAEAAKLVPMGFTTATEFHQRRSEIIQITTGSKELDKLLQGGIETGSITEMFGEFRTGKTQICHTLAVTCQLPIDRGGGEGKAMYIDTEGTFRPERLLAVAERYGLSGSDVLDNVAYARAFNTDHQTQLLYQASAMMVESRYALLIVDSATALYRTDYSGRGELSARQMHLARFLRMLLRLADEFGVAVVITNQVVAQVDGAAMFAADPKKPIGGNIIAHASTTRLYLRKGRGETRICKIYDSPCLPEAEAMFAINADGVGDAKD
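Test system: preformed human Rad51 ssDNA filaments; also added: Donor/quencher-labelled 47-bp dsDNA substrate; doses: 10 µM final, single point; times: 37 °C 15-min filament assembly, 30-min compound preincubation, 15-min exchange; detection: FRET fluorescence dequenching, excitation 485 nm, emission 520 nm; read-out basis: Fluorescence-based percent inhibition, control- and blank-normalised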
GAA850 FXN act = frataxin GAA850 promoter activation. HEK293 lucGAA850 FXN promoter luciferase reporter, 24 h; percent of 10 µM SAHA response. activation, % at 6 µM. actives 0.56% (n = 360,000). AID 540364;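 active = activation above the average of all compounds screened plus 3 SD, cutoff fixed separately per campaign, cut at about 7.5% in these data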;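 also: 0% = DMSO wells and 100% = 10 µM SAHA wells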
HIF activator = HIF pathway transcriptional activation; U2OS HRE-luciferase reporter, luminescence; normalized: DMSO 0%, desferrioxamine 100%; activation, % at 7.5 µM (by protocol); actives 0.32% (n = 300,000);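 active = mean activation of at least 10% of the iron chelator positive control signal, with at least half of replicates also reaching 10%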
H9c2 TAG inh = triacylglycerol accumulation inhibition | H9c2 cells, Nile Red lipid (TAG) fluorescence; cells loaded with 200 µM oleic acid | inhibition, % at 12.5 µM | actives 0.66% (n = 230,000) | AID 651582;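 active = pattern-corrected inhibition of lipid staining of at least 50% with the nuclear-stain viability signal not falling by more than 50%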;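 also: 0% = DMSO wells and 100% = triacsin C control wells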
Hsp70 activator = transcriptional activators of Hsp70; AID 1203; actives 0.04% (n = 200,000); activation, % at 10 µM; HeLa Hsp70 promoter luciferase reporter, luminescence; scaled: vehicle 0, proteasome-inhibitor control 100%;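 active = activation above the mean across all tested compounds plus 3 SD, cutoff set per campaign, cut at about 5.5% in these data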;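 also: 100% = MG132 at 30 µM as the positive control and 0% = DMSO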
The depositor's hits bear a star; . = not tested or not shown. Most compounds without a hit are left out; they make up all but 1.9% or so of the library.

SMILES	ABHD5-PLIN5 inh	Rad51 HR inh	GAA850 FXN act	HIF activator	H9c2 TAG inh	Hsp70 activator
COC(=O)C1=C(C)N(Cc2ccccc2)C(=NCc2ccccc2)N[C@H]1c1cccc(F)c1	20.2	.	-11.6	0.0	91.8*	.
CCOc1ccccc1CN1CCN(Cc2nc3c(s2)CCCC3)CC1CCO (stereo unspecified)	-2.6	0.7	1.9	0.5	.	-0.2
CCOc1ccc(N(CC(=O)Nc2ccccc2C)S(=O)(=O)c2c(C)noc2C)cc1	-7.7	4.1	-3.0	.	70.5*	0.1
Cc1ccc(C)c(S(=O)(=O)NCc2ccc3c(c2)OCO3)c1	-2.4	.	2.7	-0.5	.	.
CCOc1ccc(-n2ccc(=O)c(C(=O)Nc3ccc(S(=O)(=O)Nc4ncccn4)cc3)n2)cc1	0.8	.	-0.6	-0.7	.	.
Cc1ccc(NC(=O)Cn2nnc(C(=O)NCc3cccs3)c2N)cc1F	-2.5	.	-0.5	-0.8	.	.
CCCS(=O)(=O)c1nnnn1-c1cccc(OC)c1	42.8*	-9.3	-0.1	-1.9	.	0.0
O=C(NC(CSCc1ccccc1)C(=O)N/N=C/c1ccc(O)cc1O)c1ccc([N+](=O)[O-])cc1 (stereo unspecified)	-3.6	0.3	-5.0	42.0*	.	-0.5
COCCNC(=O)C1(C)CCN(C(=O)/C=C/c2ccccc2)C1 (stereo unspecified)	11.7	.	0.6	.	-1.2	.
CCCCN(C)C(=O)CCCCn1c(=O)[nH]c2cc(OCC)c(OCC)cc2c1=O	-1.7	1.6	4.4	-0.7	51.1*	-0.1
COc1ccc(-c2csc(NNC3=NCCCCC3)n2)cc1	.	22.1	.	205.3*	.	0.1
Cc1ccc(Sc2ccc(NC(=O)CCl)cc2)cc1C	-7.4	0.3	-1.2	-0.9	63.0*	-0.3
COc1ccc(Cl)cc1C(=O)NCCN(C)C	-3.1	-4.6	1.1	-0.4	-20.2	-0.1
Nc1nccnc1C(=O)OCC(=O)NCCc1ccc(Cl)cc1	8.2	.	-1.2	.	-1.2	.
NC(=O)[C@@H]1CCCN1Cc1nc(-c2cccs2)no1	1.3	.	0.6	-0.4	-18.3	0.1
O=C(CC(Nc1ccccc1)C(=O)O)c1ccccc1 (stereo unspecified)	22.8*	-2.6	5.6	2.7	-16.1	.
CCN(CC)C(=O)[C@H]1C[C@H](CC(=O)NCc2ccc(OC)c(OC)c2)C(=O)N2CCc3c([nH]c4cc(-c5ccco5)ccc34)[C@]12C	22.7*	.	-3.1	.	-2.3	.
Cc1ccc(C(=O)Nc2cccc([N+](=O)[O-])c2)cc1S(=O)(=O)Nc1ccc(NC(=O)c2ccccc2)cc1	11.0	-0.3	-1.6	139.9*	33.9	-0.4
COc1ccc(NC(=O)C2Cc3c(-c4ccccc4)ccnc3O2)cc1OC (stereo unspecified)	-2.7	.	-3.8	.	-20.1	.
Cc1cc(O)c(C(=O)/C=C/c2cccc([N+](=O)[O-])c2)c(=O)o1	-1.5	.	0.8	0.1	-0.1	.
Cc1c(C(=O)NCc2ccccn2)sc2nc(-c3ccccc3)cn12	1.7	-1.5	2.4	1.7	-13.7	0.1
CC(=O)Nc1ccc(C=CC=Cc2cccc([N+](=O)[O-])c2)cc1	22.1*	.	3.5	.	4.1	.
Cc1cc2nc3c(nc2cc1C)C1(C(=O)O)CCC3(C)C1(C)C (stereo unspecified)	8.6	40.3*	0.3	0.4	-17.3	-0.2
Cc1ccc(NCCN(C)C)c2c(=O)c3cc(O)ccc3sc12	15.8	.	-3.6	.	63.3*	.
Cc1ccccc1OCCNc1cc(N2CCN(CCO)CC2)ccc1[N+](=O)[O-]	22.4*	12.0	1.9	0.4	.	-0.3
SMILES	ABHD5-PLIN5 inh	Rad51 HR inh	GAA850 FXN act	HIF activator	H9c2 TAG inh	Hsp70 activator
C#CCOCCOCCOCCNc1nc(N2CCN(C(=O)CCCCCCCCCCNC(=O)[C@@H](CCSC)n3cc(CCO)nn3)CC2)nc(N2CCN(C(=O)CCCCCCCCCCNC(=O)[C@H](CCC(=O)O)n3cc(CCCCCN)nn3)CC2)n1	41.3*	.	2.4	.	-8.8	.
CSc1ccc(CN2CCN(S(=O)(=O)Cc3ccccc3)CC2)cc1	-12.0	.	0.1	-0.1	-6.0	.
CCOC(=O)c1ccc(S(=O)(=O)NNC(=O)COc2ccccc2C)cc1	0.5	6.5	1.9	999.5*	.	-0.4
O=C(C1CCN(S(=O)(=O)c2cccs2)CC1)N1CCCC(C(F)(F)F)C1 (stereo unspecified)	-0.9	.	1.4	0.2	-34.6	.
Cc1ccc(C(=O)Nc2cccc(C(F)(F)F)c2)cc1NC(=O)c1ccno1	2.5	-3.5	0.6	0.3	19.9	.
Cn1nnc2c[n+](CC(=O)c3ccc4ccccc4c3)cc(Br)c21	3.2	-11.3	-2.2	0.8	6.5	.
O=C1OCc2cc(NC(=O)C3CCCO3)ccc21 (stereo unspecified)	-4.1	7.1	1.3	0.3	12.8	-0.3
COc1ccc(/C=C(\C#N)c2nc3ccccc3[nH]2)cc1O	-2.3	.	5.3	13.0*	.	.
O=C(Nc1ccccc1)c1ccc(CSc2ccccn2)cc1	-11.3	-1.8	5.4	0.3	6.5	-0.2
OCc1nc2ccccc2n1CCOc1ccccc1	-5.7	.	1.3	0.0	-0.6	.
CN1CCN(c2ccc(CNC(=O)c3ccc(-c4ccc(F)c(F)c4)c4ccoc34)cc2)CC1	13.9	.	0.8	.	-16.1	.
COc1ccc(/C=C2\SC(=O)N(CCC(=O)N(C)C3CCS(=O)(=O)C3)C2=O)cc1 (stereo unspecified)	-1.3	.	1.9	64.3*	.	.
CC(C)N(C(=O)[C@H]1C[C@H](CC(=O)NCc2cccc(C(F)(F)F)c2)C(=O)N2CCc3c([nH]c4cc(-c5ccco5)ccc34)[C@]12C)C(C)C	22.2*	.	-3.3	.	19.6	.
CCOC(=O)C(=Cc1ccc(OCc2ccc([N+](=O)[O-])cc2)c(OC)c1)C(=O)OCC	4.9	-10.5	-1.1	11.0*	-17.0	-0.2
N#C/C(=C/c1ccc(N2CCCCCC2)o1)c1ccc(F)cc1	70.7*	-141.6	3.4	-2.4	-15.3	2.3
CC(/C=N/NC(=O)Cn1cnc2c1c(=O)n(C)c(=O)n2C)=C\c1ccco1	7.2	13.1	-0.5	.	1.5	.
Cc1cc(Nc2ccccc2)cc(=O)n1C	5.2	.	0.4	41.1*	5.5	.
O=C(COc1ccc2c(c1)OCO2)Nc1nncs1	3.6	.	4.0	3.5	.	.
CN1CCN(CC(=O)Nc2c(C(=O)C3CC3)oc3ccccc23)CC1	1.7	9.5	-0.4	-0.3	.	-0.3
CCNc1ccc(Br)cc(C(=O)/C=C/c2ccc(Cl)cc2)c1=O	26.7*	.	0.4	0.2	.	-0.3
O=C(/C=C/c1ccc2c(c1)OCO2)Nc1cccnc1	3.1	1.1	7.2	11.2*	17.8	-0.1
COc1ccc2nc(-c3cccc(N)c3)[nH]c2c1	-2.2	1.6	-3.7	12.7*	2.1	-0.3
Oc1c(CN2CCCCC2)cc(Br)c2cccnc12	6.3	-7.3	0.8	.	.	-0.5
CN1CCN(C(=O)c2ccc(S(=O)(=O)c3ccc(Br)cc3)cc2)CC1	0.1	55.2*	0.6	-0.3	5.9	-0.1
O=C(CC1C[C@H](C(=O)N2CCOCC2)[C@@]2(CCC3CCCC3)c3[nH]c4ccccc4c3CCN2C1=O)NCc1ccco1 (stereo partly specified)	-0.8	.	0.4	.	18.1	.
